Compound activity deposited in PubChem by The Scripps Research Institute Molecular Screening Center.
OX1R antag-1: antagonists of human orexin 1 receptor (OX1R). O43613. OX1R-expressing cells, FRET antagonist read-out. inhibition, % at 6.6 µM. hit rate 1.8% among 330,000; in the data active = inhibition mostly above about 38%, no sharp cut-off; inactive = mostly below about 40%
GalR3 antagonist: human GalR3 antagonism | hit rate 0.44% among 360,000 | inhibition, % at 3 µM | HEK293 GalR3-CNG cAMP membrane potential fluorescence; galR3 body fused to GalR1 C-terminus | O60755;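 active = inhibition above the screen-wide average plus 3 SD, cut at about 13% in these data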;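 also: forskolin and galanin both at EC90 stimulate the cells; cAMP rise reported by CNG channel membrane potential dye signal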
Target sequence (O60755 1-299 limits assumed): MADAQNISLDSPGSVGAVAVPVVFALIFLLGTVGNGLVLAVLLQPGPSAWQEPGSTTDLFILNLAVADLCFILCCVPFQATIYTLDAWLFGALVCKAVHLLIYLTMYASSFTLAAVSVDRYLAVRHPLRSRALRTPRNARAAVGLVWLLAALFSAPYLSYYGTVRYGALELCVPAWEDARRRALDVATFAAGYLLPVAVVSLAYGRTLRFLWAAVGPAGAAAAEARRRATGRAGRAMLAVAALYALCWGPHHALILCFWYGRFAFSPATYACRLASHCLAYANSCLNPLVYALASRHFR
GPR7 antag: human neuropeptides B/W receptor 1 antagonism; P48145; inhibition, % at 4.4 µM; hit rate 1.1% among 290,000; GPR7-expressing cells, fluorescence antagonist assay; in the data active = inhibition above about 16%, passing the limit was not always enough;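 also: cells stimulated with the agonist NPW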
Target sequence (P48145 whole entry, looked up): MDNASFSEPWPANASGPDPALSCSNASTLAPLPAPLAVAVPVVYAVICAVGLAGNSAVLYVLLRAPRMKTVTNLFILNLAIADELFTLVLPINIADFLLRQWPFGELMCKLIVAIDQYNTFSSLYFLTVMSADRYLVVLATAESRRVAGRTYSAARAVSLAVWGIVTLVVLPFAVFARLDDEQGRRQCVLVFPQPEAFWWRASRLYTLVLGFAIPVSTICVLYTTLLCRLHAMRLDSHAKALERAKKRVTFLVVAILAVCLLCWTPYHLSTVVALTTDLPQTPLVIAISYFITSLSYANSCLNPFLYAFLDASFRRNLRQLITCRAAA
CHO parental Ca: signal in parental CHO cells, OX1R antagonist counter-screen; parental CHO-K1, ATP-induced calcium, Fluo-8 fluorescence; inhibition, % at 5.6 µM; hit rate 0.63% among 330,000;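 active = inhibition above that plate's mean sample inhibition plus 3 SD, cut at about 26% in these data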
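Test system: untransfected parental CHO cell line; also added: ATP stimulus; dosing: 5.6 µM, single dose; signal: calcium-sensitive Fluo-8 fluorescence; measure: percent inhibition of ATP-evoked calcium rise, normalized to controls; benchmarks: low control ATP plus DMSO, high control DMSO only; replication: one well per compound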
OX1R antag-2: human HCRTR1 antagonism; CHO/OX1R cells, Fluo-8 calcium fluorescence, orexin A; hit rate 0.43% among 330,000; O43613; inhibition, % at 5 µM; AID 434989;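 active = inhibition above its plate's threshold, mean inhibition of all tested compounds on the plate plus 3 SD, cut at about 37% in these data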
Of the large screens only hits and unclear results are named; the others gave an inactive call. Most compounds without a hit are left out; they make up all but 3.1% or so of the library.

COc1ccccc1NC(=O)C1CCCN(c2nc(C)cc(C)n2)C1 (stereo not given)	none
Cc1nc(N2CCOCC2)c2c(C)c(C(=O)Nc3ccc(F)cc3Cl)sc2n1	GalR3 antagonist 14
Cc1cc(C)c(C#N)c(SCC(=O)c2cc(C)n(CCc3ccccc3)c2C)n1	CHO parental Ca 46
COc1ccc(NC(=O)CN(C)C(=O)CN2C(=O)c3ccc([N+](=O)[O-])cc3C2=O)cc1	OX1R antag-1 60.6
COc1ccc(-c2cc(C(=O)OCC(=O)N(C)C)c3ccccc3n2)cc1	GPR7 antag 18
CCOC(=O)c1cnc(-n2nc(C)cc2C)nc1NC1CCCC1	CHO parental Ca 43, OX1R antag-2 59
O=S(=O)(c1ccc(Cl)cc1)N1CCN(c2ncnc3sccc23)CC1	CHO parental Ca 46.3 (no result: GPR7 antag)
Cc1cc2c(c(C)c1Br)C(c1ccc3c(c1)OCO3)CC(=O)O2 (stereo not given)	none (no result: GPR7 antag)
CN(CCC#N)C(=O)c1ccc(CNS(=O)(=O)c2ccc(F)cc2)cc1	GPR7 antag 16
Cc1ccc(OCC(=O)NNC(=O)c2cc3ccccc3o2)cc1C	CHO parental Ca 49
COc1ccccc1C(=O)Nc1cccc2cccnc12	OX1R antag-1 72.7
CCOc1cc2[nH]c(=S)n(CCC(=O)NC3CCCCC3)c(=O)c2cc1OCC	none (no result: OX1R antag-1, GPR7 antag, CHO parental Ca, OX1R antag-2)
CC(C)NS(=O)(=O)c1ccc(CCC(=O)Nc2cc(Cl)ccc2Oc2ccccc2)cc1	CHO parental Ca 44 (no result: GalR3 antagonist)
Cc1ccc(C)c(N2C(=O)c3cc(N4CCOCC4)c([N+](=O)[O-])cc3C2=O)c1	none
CCOC(=O)Cn1c(=N)n(CCOc2ccc(Br)cc2)c2ccccc21	GPR7 antag 19
CCn1c2ccccc2c2cc(CN3CCN(Cc4cc(OC)ccc4O)CC3)ccc21	OX1R antag-1 49.6
O=[N+]([O-])c1ccc(Nc2ccc(F)cc2)nc1	none
CCc1ccc(NC(=O)CNC(=O)Cn2ccc3ccccc3c2=O)cc1	none
CCOC(=O)C1CCN(C(=O)c2ccc(N3CCCC3=O)cc2)CC1	none (no result: GPR7 antag)
COc1ccc(-c2sc3ccccc3c2-c2ccc(OCCN(C)C)cc2)cc1	CHO parental Ca 50, OX1R antag-2 70 (no result: GPR7 antag)
CC(=O)N1CCN(S(=O)(=O)c2cccc(C(=O)N(C)Cc3ccc(C)o3)c2)CC1	none (no result: OX1R antag-1, GPR7 antag, CHO parental Ca, OX1R antag-2)
CCN(C[C@H]1N[C@@](Cc2ccccc2)(C(=O)OC)[C@H]2C(=O)N(Cc3ccccc3)C(=O)[C@@H]12)C(=O)Nc1ccc(C(F)(F)F)cc1	OX1R antag-1 37 (no result: GPR7 antag)
CCc1cc(C(=O)N(C)CC(=O)Nc2c(Cl)cccc2Cl)sc1C	none (no result: GPR7 antag)
COc1cc2c(cc1NC(=O)C(c1ccccc1)c1ccccc1)CCCC2	CHO parental Ca 32
COc1ccc2cc3cc(C(=O)NCc4cccs4)oc3nc2c1	none
Cc1ccc(N=C2SCCCN2C(=O)C2=COCCO2)cc1Cl	none (no result: GPR7 antag)
CCC(C)n1c(=S)[nH]c2c(sc3ccc([N+](=O)[O-])cc32)c1=O (stereo not given)	none
CCC(=O)N(CCC(Cc1ccccc1)c1ccco1)Cc1ccco1 (stereo not given)	none
O=C1OC(O)c2cccc3cccc1c23 (stereo not given)	none (no result: OX1R antag-1, GPR7 antag, CHO parental Ca, OX1R antag-2)
Cn1c(=O)c(C(=O)Nc2ncccc2O)c(O)c2ccccc21	CHO parental Ca 48
O=C(N/N=C/c1ccc([N+](=O)[O-])cc1)c1cccc2cc[nH]c12	none
CCOc1ccccc1CNS(=O)(=O)c1ccc(-c2cnc(C3CC3)o2)cc1	CHO parental Ca 33.2
O=C(O)CCC(=O)c1ccc2c(c1)OCCO2	none
COc1ccc(NC(=S)NCCc2c(C)[nH]c3ccc(OC)cc23)cc1	none
COc1ccc(C2(c3ccc(OC)cc3)NC(=O)N(CC(=O)Nc3ccc(OC)c(OC)c3)C2=O)cc1	none
O=C(CN1CSCC1=O)N1CCN(S(=O)(=O)c2ccc(Cl)cc2)CC1	none (no result: GPR7 antag)
COc1ccccc1NC(=O)C1CCCN1S(=O)(=O)c1cccc2nsnc12 (stereo not given)	OX1R antag-1 76.1 (no result: GalR3 antagonist)
Clc1ccc(Nc2ccc(NCc3ccccc3)nn2)cc1	GPR7 antag 18.9
CCCCCCC(=O)N=Nc1c(O)[nH]c2ccc([N+](=O)[O-])cc12	none
Cc1nc(OCc2ccccc2)c2ccccc2n1	none
CC1Sc2ccc(S(=O)(=O)N3CCC(C(=O)NCC(C)c4ccccc4)CC3)cc2NC1=O (stereo not given)	CHO parental Ca 34
Nc1nonc1-n1nnc(C(=O)N/N=C/c2ccccn2)c1CNc1ccccc1	OX1R antag-1 50
O=C(Nc1nccs1)c1ccc2nccnc2c1	OX1R antag-1 46
CC(C)CCNC(=S)Nc1ccc(Br)cc1	none
Cc1[nH]c2ccccc2c1SCCNC(=O)c1ccc(Br)o1	OX1R antag-1 66.0
O=C(COc1ccc(F)cc1)NNC(=O)c1cc2ccccc2oc1=O	none
NC(=O)CCn1nc(-c2ccc(Cl)cc2)c2ccccc2c1=O	none
CC(C)(C)c1cc[n+](C2=C([O-])c3ccccc3C(=O)/C2=N\S(=O)(=O)c2ccccc2)cc1	OX1R antag-1 67
Cc1nnc(N/N=C/c2ccc(-c3ccc(Br)cc3)o2)n1N	OX1R antag-1 40
OC(CNCCc1ccc(C(F)(F)F)cc1)COC(c1ccccc1)c1ccccc1 (stereo not given)	CHO parental Ca 89.5, OX1R antag-2 48.9
Cc1ccnc(Sc2ncccc2[N+](=O)[O-])n1	OX1R antag-1 59.5
Cc1ccc(S(=O)(=O)Nc2cc(C)c(O)c(Sc3n[nH]c(C)n3)c2)cc1	none
CCc1oc2ccccc2c1C(=O)c1cc(Br)c(O)c(Br)c1	OX1R antag-1 76
O=C(COC(=O)c1ccccc1C(=O)c1ccc(Cl)cc1)NC(c1ccccc1)c1ccccc1	none
Cc1cc(CNC[C@H]2O[C@@H](n3ccc(=O)[nH]c3=O)[C@H](O)[C@@H]2O)no1	none (no result: OX1R antag-1, GPR7 antag, CHO parental Ca, OX1R antag-2)
O=C(c1cccc(S(=O)(=O)N2CCCC2)c1)c1nnc(-c2ccncc2)o1	OX1R antag-1 43.0
Cc1nn(C)c(C)c1NC(=O)CC12CC3CC(CC(C3)C1)C2	none
O=C(Cc1ccc([N+](=O)[O-])cc1)OCc1c(F)cccc1Cl	none
CN(CCCC(=O)NCc1ccco1)S(=O)(=O)c1ccccc1	GPR7 antag 15.9
CCOC(=O)c1nn(-c2ccc(F)cc2)c(=O)c(C#N)c1C	OX1R antag-1 54
Cc1ccc(-c2csc(N/N=C/c3ccco3)n2)cc1	none
CC(CC(c1ccccc1)N1CCc2ccccc2C1)=NO (stereo not given)	none (no result: OX1R antag-1, GPR7 antag, CHO parental Ca, OX1R antag-2)
